The target of assay [1] is Coagulation factor X (Homo sapiens, UniProt P00742). Put plainly: In vitro activity against Factor Xa was determined.
Assay [2] concerns the target T1, Plasminogen (Homo sapiens, UniProt P00747). In words: In vitro activity against […] was determined.
The target of assay [3] is T2, Prothrombin (Homo sapiens, UniProt P00734). In words: In vitro activity against thrombin was determined.
Assay [4] deals with Serine protease 1 (Homo sapiens, UniProt P07477). In words: In vitro activity against trypsin was determined.
Sequence of Serine protease 1 (P07477 whole entry): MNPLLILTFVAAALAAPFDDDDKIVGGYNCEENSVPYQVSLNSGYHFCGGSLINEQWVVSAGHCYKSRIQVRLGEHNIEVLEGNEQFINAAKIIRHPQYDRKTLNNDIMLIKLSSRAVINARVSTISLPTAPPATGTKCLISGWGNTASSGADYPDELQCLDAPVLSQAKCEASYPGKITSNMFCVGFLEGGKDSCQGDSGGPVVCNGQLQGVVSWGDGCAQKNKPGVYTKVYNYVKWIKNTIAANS
Assay [5] deals with T2, Prothrombin. In words: In vitro activity against thrombin with 10 uM substrate s-2238 (D-Phe-Pip-Arg-pNA).
Assay [6] has as its target T1, Plasminogen. Put plainly: In vitro activity against plasmin was determined.
The target of assay [7] is T2, Prothrombin. Put plainly: In vitro activity against thrombin was determined, using a 10 uM substrate s-2238 (D-Phe-Pip-Arg-pNA); 20-30. In a few lines:
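Human α-thrombin (0.1 unit/mL) preincubated with inhibitor for 3 min at room temperature in pH 7.4 buffer (30 mM HEPES, 145 mM NaCl, 5 mM KCl, 1 mg/mL PEG-8000). […] Absorbance change at 405 nm followed kinetically. Values are means of at least triplicate determinations.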

The term IC50 denotes the concentration needed to halve the response being measured. A higher IC50 goes with lower potency.

Square brackets hold non-standard residues; d marks the D form. Peptide text beside a SMILES is read from it. Phe(ol) = N[C@H](CO)Cc1ccccc1; Ahp = NCCCCCCC(=O)O; Ahx = NCCCCCC(=O)O; Ava = NCCCCC(=O)O; GABA = NCCCC(=O)O

Sequence of Coagulation factor X (P00742 41-179 limits assumed): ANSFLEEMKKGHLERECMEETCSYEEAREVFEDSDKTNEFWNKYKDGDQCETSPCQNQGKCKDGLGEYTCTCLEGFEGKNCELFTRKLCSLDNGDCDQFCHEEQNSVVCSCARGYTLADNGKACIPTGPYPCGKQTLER
Sequence of Coagulation factor X (P00742 235-488 limits assumed): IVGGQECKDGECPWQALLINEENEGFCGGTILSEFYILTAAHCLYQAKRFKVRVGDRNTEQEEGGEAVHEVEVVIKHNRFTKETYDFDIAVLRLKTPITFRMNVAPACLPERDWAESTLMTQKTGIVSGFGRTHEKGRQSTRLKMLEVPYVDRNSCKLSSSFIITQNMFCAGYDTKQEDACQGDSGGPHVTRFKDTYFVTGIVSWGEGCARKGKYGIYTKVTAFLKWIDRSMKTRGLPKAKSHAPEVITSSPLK
T1 sequence (P00747 97-580 limits assumed): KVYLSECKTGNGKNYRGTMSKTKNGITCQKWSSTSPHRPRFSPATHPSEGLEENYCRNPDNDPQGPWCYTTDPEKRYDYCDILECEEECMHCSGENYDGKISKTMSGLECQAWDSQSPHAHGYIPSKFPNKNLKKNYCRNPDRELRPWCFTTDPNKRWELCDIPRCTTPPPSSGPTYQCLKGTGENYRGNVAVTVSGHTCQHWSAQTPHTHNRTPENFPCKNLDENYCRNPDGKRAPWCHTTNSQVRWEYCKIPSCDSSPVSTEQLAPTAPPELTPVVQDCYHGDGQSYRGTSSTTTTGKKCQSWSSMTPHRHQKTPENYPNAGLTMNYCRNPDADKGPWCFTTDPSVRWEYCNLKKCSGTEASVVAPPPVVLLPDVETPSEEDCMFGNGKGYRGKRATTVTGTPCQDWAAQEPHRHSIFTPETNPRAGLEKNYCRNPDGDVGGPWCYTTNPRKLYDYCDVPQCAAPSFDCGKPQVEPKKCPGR
T1 sequence (P00747 581-810 limits assumed): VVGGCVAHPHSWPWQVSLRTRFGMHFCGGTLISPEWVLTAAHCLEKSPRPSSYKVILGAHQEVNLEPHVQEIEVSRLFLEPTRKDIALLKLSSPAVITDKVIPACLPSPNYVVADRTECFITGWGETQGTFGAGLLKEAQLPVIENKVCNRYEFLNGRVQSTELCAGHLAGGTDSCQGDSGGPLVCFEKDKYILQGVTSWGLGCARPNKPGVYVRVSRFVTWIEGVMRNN

`CN[C@H](Cc1ccccc1)C(=O)N1CCC[C@H]1C(=O)N[C@H](C=O)CCCN=C(N)N`: the IC50 in assay [1] worked out at 4 µM; in assay [2] it was 0.23 µM; in assay [3] it was 0.008 µM; in assay [4], 0.008 µM.
In assay [5], `CC(C)C[C@H](NC(=O)[C@H](Cc1ccccc1)NC(=O)CCCCCN)C(=O)N[C@@H](CC1CCCCC1)[C@@H](O)c1nccs1` had an IC50 of 7.5 µM.
On the same count and under the same terms, with `COC(=O)[C@H](Cc1ccccc1)NC(=O)[C@H](CC(C)C)NC(=O)[C@H](Cc1ccccc1)NC(=O)CCCNC(=N)N` the figure was 1.41 µM.
Regarding `CC(C)C[C@H](NC(=O)[C@H](Cc1ccccc1)NC(=O)CCCN=C(N)N)C(=O)N[C@@H](CC1CCCCC1)[C@@H](O)c1nccs1`, the half-inhibitory concentration (IC50) in assay [1] amounted to 6 µM; in assay [6], 143 µM.
`COC(=O)[C@H](Cc1ccccc1)NC(=O)[C@H](CC(C)C)NC(=O)[C@H](Cc1ccccc1)NC(=O)CCCCNC(=N)N` came in with an IC50 in assay [5] of 154 µM.
In assay [5], `COC(=O)C(O)[C@H](CCCCN)NC(=O)[C@@H]1CCCN1C(=O)[C@@H](Cc1ccccc1)NC(=O)CCCCCN` (some centres undefined) came in with a half-inhibitory concentration (IC50) of 17.6 µM.
The same measure, in the same setting: as for `COC(=O)[C@H](Cc1ccccc1)NC(=O)[C@H](CC(C)C)NC(=O)[C@H](Cc1ccccc1)NC(=O)CCCCCNC(=N)N`, the figure is above 200 µM.
Regarding `CC(C)C[C@H](NC(=O)[C@@H](N)Cc1ccccc1)C(=O)N[C@@H](CC1CCCCC1)[C@@H](O)c1nccs1`, the IC50 in assay [5] is above 530 µM.
The molecule `COC(=O)C(O)[C@H](CCCCN)NC(=O)[C@@H]1CCCN1C(=O)[C@H](N)Cc1ccccc1` (some centres undefined) showed an IC50 in assay [7] of 30 µM.
In assay [5], `COC(=O)[C@H](Cc1ccccc1)NC(=O)[C@H](CC(C)C)NC(=O)[C@@H](N)Cc1ccccc1` (H-Phe-Leu-Phe-OMe) displayed an IC50 above 333 µM.
In assay [5], `COC(=O)[C@H](Cc1ccccc1)NC(=O)[C@H](CC(C)C)NC(=O)[C@H](Cc1ccccc1)NC(=O)CCCCCCN` (H-[Ahp]FLF-OMe) came in with a half-inhibitory concentration (IC50) of 330 µM.
On the same count and under the same terms, with `COC(=O)[C@H](Cc1ccccc1)NC(=O)[C@H](CC(C)C)NC(=O)[C@H](Cc1ccccc1)NC(=O)CCCCCN` (H-[Ahx]FLF-OMe) the figure was 80 µM; with `COC(=O)[C@H](Cc1ccccc1)NC(=O)[C@H](CC(C)C)NC(=O)[C@H](Cc1ccccc1)NC(=O)CCCCN` (H-[Ava]FLF-OMe), 57.1 µM; with `CC(C)C[C@H](NC(=O)[C@H](Cc1ccccc1)NC(=O)CCCCN)C(=O)N[C@H](CO)Cc1ccccc1` (H-[Ava]FL[Phe(ol)]), 100 µM.
Molecule `COC(=O)[C@H](Cc1ccccc1)NC(=O)[C@H](CC(C)C)NC(=O)[C@H](Cc1ccccc1)NC(=O)CCCN` (H-[GABA]FLF-OMe) displayed an IC50 in assay [5] above 300 µM.

Values taken from ChEMBL document CHEMBL1127567, “Retro-binding tripeptide thrombin active-site inhibitors: discovery, synthesis, and molecular modeling” (J Med Chem, 1994).
